The text below walks through data of ChEMBL document CHEMBL1155459, “On-bead screening of a combinatorial fumaric acid derived peptide library yields antiplasmodial cysteine protease inhibitors with unusual peptide sequences” (J Med Chem, 2009).

For orientation: inhibition means the relative decrease from the control value, in per cent.

A short description of assay [1]: Inhibition of Plasmodium falciparum falcipain-2 after 12 hrs by fluorescence spectroscopy-based on-bead assay. Also on record: concentration or dose not given beside the values. The settings on record: concentration not given here. The method, boiled down: (§1)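 Library members on resin (PEGA, theoretical loading 0.40 mmol/g; added as DMSO suspension, 0.64 mM final inhibitor) preincubated with enzyme 12 h, then Cbz-Phe-Arg-AMC 40 μM added; AMC release followed by fluorescence (ex 380/em 460 nm). Kinetics compared with inhibitor-free amino-PEGA resin.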

The target in assay [2] is Rhodesain (Trypanosoma brucei rhodesiense) (UniProt Q95PM0). The assay is described as follows: Inhibition of Trypanosoma brucei rhodesiense rhodesain after 12 hrs by fluorescence spectroscopy-based on-bead assay. Also on record: concentration or dose not given beside the values. To be noted: concentration not given here. A digest of the protocol: as §1
Sequence of Rhodesain (Trypanosoma brucei rhodesiense) (Q95PM0 1-450): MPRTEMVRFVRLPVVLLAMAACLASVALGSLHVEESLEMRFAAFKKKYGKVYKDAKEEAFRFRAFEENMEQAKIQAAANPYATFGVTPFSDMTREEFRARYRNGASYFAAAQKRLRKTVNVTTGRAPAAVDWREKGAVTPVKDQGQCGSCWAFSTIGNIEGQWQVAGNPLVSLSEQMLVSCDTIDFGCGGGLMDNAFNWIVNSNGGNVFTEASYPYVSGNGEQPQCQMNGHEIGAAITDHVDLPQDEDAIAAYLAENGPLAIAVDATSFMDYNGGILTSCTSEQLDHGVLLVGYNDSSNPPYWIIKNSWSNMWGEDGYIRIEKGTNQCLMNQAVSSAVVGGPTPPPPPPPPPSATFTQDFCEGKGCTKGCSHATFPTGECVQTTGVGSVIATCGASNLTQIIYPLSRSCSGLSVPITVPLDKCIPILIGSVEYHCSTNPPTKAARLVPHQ

Peptide text beside a SMILES is read from it.

Consider `CC(=O)NC[C@H](NC(=O)/C=C/C(=O)NCC(=O)NCC(=O)N[C@@H](Cc1ccccc1)C(=O)O)C(=O)N[C@@H](Cc1ccccc1)C(=O)N[C@@H](C)C(=O)N[C@H](C(N)=O)C(C)C` (HELM PEPTIDE1{[O=C(/C=C/C(=O)[*:2])NCC(=O)NCC(=O)N[C@@H](Cc1ccccc1)C(=O)O].[O=C([C@H](CN[*:3])N[*:1])[*:2]].F.A.V.[am]}|PEPTIDE2{[ac]}$PEPTIDE1,PEPTIDE2,2:R3-1:R2$$$V2.0), for which the values for the inhibition in assay [1] and in assay [2] were 45% and 15%, respectively.
In the same order, the values of `CC(=O)NC[C@H](NC(=O)/C=C/C(=O)N[C@@H](C)C(=O)NCC(=O)N[C@@H](Cc1ccccc1)C(=O)O)C(=O)N[C@@H](Cc1ccccc1)C(=O)N[C@H](C(=O)N[C@H](C(N)=O)C(C)C)C(C)C` (HELM PEPTIDE1{[C[C@H](NC(=O)/C=C/C(=O)[*:2])C(=O)NCC(=O)N[C@@H](Cc1ccccc1)C(=O)O].[O=C([C@H](CN[*:3])N[*:1])[*:2]].F.V.V.[am]}|PEPTIDE2{[ac]}$PEPTIDE1,PEPTIDE2,2:R3-1:R2$$$V2.0) are 32% and 44%.
In the same order, the values of `CC(C)[C@H](NC(=O)[C@@H](NC(=O)[C@@H](NC(=O)[C@H](CC(N)=O)NC(=O)/C=C/C(=O)N[C@@H](C)C(=O)NCC(=O)N[C@@H](Cc1ccccc1)C(=O)O)C1CCCCC1)C(C)C)C(N)=O` (HELM PEPTIDE1{[C[C@H](NC(=O)/C=C/C(=O)[*:2])C(=O)NCC(=O)N[C@@H](Cc1ccccc1)C(=O)O].N.[O=C([C@@H](N[*:1])C1CCCCC1)[*:2]].V.V.[am]}$$$$V2.0) are 62% and 50%.
In the same order, the values of `CC(C)C[C@H](NC(=O)[C@H](Cc1ccccc1)NC(=O)[C@H](CC(N)=O)NC(=O)/C=C/C(=O)N[C@@H](C)C(=O)NCC(=O)N[C@@H](Cc1ccccc1)C(=O)O)C(=O)N[C@H](C(N)=O)C(C)C` (HELM PEPTIDE1{[C[C@H](NC(=O)/C=C/C(=O)[*:2])C(=O)NCC(=O)N[C@@H](Cc1ccccc1)C(=O)O].N.F.L.V.[am]}$$$$V2.0) are 58% and 64%.
For `CC[C@H](C)[C@H](NC(=O)[C@H](C)NC(=O)/C=C/C(=O)N[C@@H](C)C(=O)NCC(=O)N[C@@H](Cc1ccccc1)C(=O)O)C(=O)N[C@@H](CC(C)C)C(=O)N[C@H](C(N)=O)C(C)C` (HELM PEPTIDE1{[C[C@H](NC(=O)/C=C/C(=O)[*:2])C(=O)NCC(=O)N[C@@H](Cc1ccccc1)C(=O)O].A.I.L.V.[am]}$$$$V2.0), the inhibition stood at 54% in assay [1] and 49% in assay [2].
In the case of `CC(C)[C@H](NC(=O)[C@@H](NC(=O)[C@@H](NC(=O)[C@H](Cc1ccccc1)NC(=O)/C=C/C(=O)NCC(=O)NCC(=O)N[C@@H](Cc1ccccc1)C(=O)O)C1CCCCC1)C(C)C)C(N)=O` (HELM PEPTIDE1{[O=C(/C=C/C(=O)[*:2])NCC(=O)NCC(=O)N[C@@H](Cc1ccccc1)C(=O)O].F.[O=C([C@@H](N[*:1])C1CCCCC1)[*:2]].V.V.[am]}$$$$V2.0), the inhibition in assay [1] came to 48%; in assay [2], 49%.
Consider `CC(C)[C@H](NC(=O)[C@H](C)NC(=O)[C@@H](NC(=O)[C@H](C)NC(=O)/C=C/C(=O)N[C@@H](C)C(=O)NCC(=O)N[C@@H](Cc1ccccc1)C(=O)O)c1ccccc1)C(N)=O` (HELM PEPTIDE1{[C[C@H](NC(=O)/C=C/C(=O)[*:2])C(=O)NCC(=O)N[C@@H](Cc1ccccc1)C(=O)O].A.[Phg].A.V.[am]}$$$$V2.0), for which the inhibition in assay [1] is 57%; in assay [2], 25%.
As for `CC(C)C[C@H](NC(=O)[C@@H](NC(=O)[C@H](Cc1ccccc1)NC(=O)/C=C/C(=O)NCC(=O)NCC(=O)N[C@@H](Cc1ccccc1)C(=O)O)C1CCCCC1)C(=O)N[C@H](C(N)=O)C(C)C` (HELM PEPTIDE1{[O=C(/C=C/C(=O)[*:2])NCC(=O)NCC(=O)N[C@@H](Cc1ccccc1)C(=O)O].F.[O=C([C@@H](N[*:1])C1CCCCC1)[*:2]].L.V.[am]}$$$$V2.0), the inhibition in assay [1] worked out at 40%; in assay [2], 57%.
